Data taken from ChEMBL document CHEMBL4033778, “Species-Selective Pyrimidineamine Inhibitors of Trypanosoma brucei S-Adenosylmethionine Decarboxylase” (J Med Chem, 2018).

Assays:
[1] = target: T1, S-adenosylmethionine decarboxylase proenzyme (Homo sapiens, UniProt P17707); assay: Inhibition of recombinant human N-terminal His6-tagged AdoMetDC expressed in Escherichia coli BL21/DE3 cells at pH 7.2 by RapidFire-MS-based enzyme activity assay
T1 sequence (P17707 whole entry): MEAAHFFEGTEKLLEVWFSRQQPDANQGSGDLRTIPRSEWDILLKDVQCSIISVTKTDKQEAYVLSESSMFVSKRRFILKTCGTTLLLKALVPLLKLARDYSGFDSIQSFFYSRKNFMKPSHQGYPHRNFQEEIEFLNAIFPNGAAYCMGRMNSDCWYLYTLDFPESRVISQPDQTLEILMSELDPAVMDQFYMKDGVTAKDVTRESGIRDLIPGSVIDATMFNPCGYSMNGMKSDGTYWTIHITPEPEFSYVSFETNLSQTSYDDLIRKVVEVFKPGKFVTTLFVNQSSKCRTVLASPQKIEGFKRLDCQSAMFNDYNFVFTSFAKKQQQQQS

[2] = test system: Trypanosoma brucei; assay: Inhibition of recombinant Trypanosoma brucei N-terminal His6-tagged AdoMetDC/prozyme hetrodimer expressed in Escherichia coli BL21/DE3 cells at 180 uM at pH 7.2 by RapidFire-MS-based enzyme activity assay
Outline: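 Steady-state decarboxylation of S-adenosyl-L-methionine by purified TbAdoMetDC/prozyme at pH 7.2; decarboxylated AdoMet product read by RapidFire–MS. Inhibitor added from DMSO to 2% final DMSO. Percent inhibition reported at the top tested concentration when mean inhibition stayed below 50%; triplicate.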

[3] = Inhibition of recombinant Trypanosoma brucei N-terminal His6-tagged AdoMetDC/prozyme hetrodimer expressed in Escherichia coli BL21/DE3 cells at pH 7.2 by RapidFire-MS-based enzyme activity assay
[4] = target: T2, S-adenosylmethionine decarboxylase proenzyme (Homo sapiens) (UniProt P17707); assay: Inhibition of recombinant human N-terminal His6-tagged AdoMetDC expressed in Escherichia coli BL21/DE3 cells at 180 uM at pH 7.2 by RapidFire-MS-based enzyme activity assay
T2 sequence (whole entry): T1 sequence (P17707 whole entry)

IC50 [1]	inhibition [4]	SMILES	inhibition [2]	IC50 [3]
> 63 µM	–	Cc1cc(Nc2cc(Cl)c(OC(F)F)c(Cl)c2)nc(N)n1	–	> 63 µM
–	21%	COc1cc(Nc2cc(C)nc(N)n2)cc(OC)c1	–	17 µM
> 180 µM	–	Cc1cc(Nc2cc(Cl)cc(S(F)(F)(F)(F)F)c2)nc(N)n1	–	16 µM
> 180 µM	–	Cc1cc(Nc2cc(Cl)cc(-c3ccc(O)cc3)c2)nc(N)n1	–	143 µM
> 180 µM	–	COc1ccc(-c2cc(Cl)cc(Nc3cc(C)nc(N)n3)c2)cc1	–	2.3 µM
> 180 µM	–	CCCCOc1cc(Br)cc(Nc2cc(C)nc(N)n2)c1	–	4.5 µM
> 63 µM	–	Cc1cc(Nc2cc(Cl)cc(-c3ccc(Cl)cc3)c2)nc(N)n1	–	1.7 µM
> 21 µM	–	Nc1nc2c(c(Nc3cc(Cl)cc(Cl)c3)n1)CCC2	–	12 µM
> 180 µM	–	Cc1cc(Nc2cc(C(=O)O)cc(C(=O)O)c2)nc(N)n1	–	> 180 µM
> 63 µM	–	Cc1cc(Nc2cc(Cl)c(C)c(Cl)c2)nc(N)n1	–	20 µM
–	36%	CCc1cc(Nc2cc(Cl)cc(Cl)c2)nc(N)n1	–	3 µM
> 63 µM	–	CNc1nc(C)cc(Nc2cc(Cl)cc(Cl)c2)n1	–	> 63 µM
> 180 µM	–	Cc1cc(Nc2cc(-c3ccccc3)cc(-c3ccccc3)c2)nc(N)n1	–	> 180 µM
> 180 µM	–	Cc1cc(Nc2cc(Cl)c(N3CCCCC3)c(Cl)c2)nc(N)n1	–	> 180 µM
–	36%	CCOc1cc(Br)cc(Nc2cc(C)nc(N)n2)c1	–	6 µM
> 180 µM	–	Cc1cc(Nc2cc(Cl)cc(Cl)c2)nc(N(C)C)n1	–	> 180 µM
–	39%	Cc1cc(Nc2cc(Cl)cc(C(F)(F)F)c2)nc(N)n1	–	3.9 µM
> 180 µM	–	Cc1cc(Nc2ccccc2C)nc(N)n1	–	> 180 µM
> 21 µM	–	Cc1cc(Nc2cc(Cl)cc(-c3ccc(C(F)(F)F)cc3)c2)nc(N)n1	–	4.7 µM
> 180 µM	–	CCc1cc(Nc2cc(C)nc(N)n2)cc(-c2ccc(F)cc2)c1	–	2.7 µM
–	30%	Cc1cc(Nc2cc(Cl)cc(-c3ccsc3)c2)nc(N)n1	–	26 µM
> 180 µM	–	Cc1cc(Nc2cc(Cl)c(N3CCOCC3)c(Cl)c2)nc(N)n1	–	> 180 µM
> 63 µM	–	Cc1cc(Nc2cc(Cl)c(F)c(Cl)c2F)nc(N)n1	–	2.2 µM
> 180 µM	–	Cc1cc(Sc2cc(Cl)cc(Cl)c2)nc(N)n1	–	> 180 µM
> 180 µM	–	Nc1cccc(Nc2cc(Cl)cc(Cl)c2)n1	–	> 180 µM

IC50 [1]	inhibition [4]	SMILES	inhibition [2]	IC50 [3]
> 180 µM	–	Cc1cc(Nc2cc(F)cc(Cl)c2)nc(N)n1	–	32 µM
> 63 µM	–	Cc1cc(Nc2cc(Cl)c(Cl)c(Cl)c2)nc(N)n1	–	11 µM
> 180 µM	–	Cc1cc(Nc2cc(C(=O)Nc3cc(Cl)cc(Cl)c3)cc(C(=O)Nc3cc(Cl)cc(Cl)c3)c2)nc(N)n1	–	> 180 µM
–	43%	Cc1cc(Nc2cc(Br)c(F)c(Br)c2)nc(N)n1	–	1.6 µM
> 21 µM	–	Cc1cc(Nc2cc(Cl)cc(-c3ccc4c(c3)OCO4)c2)nc(N)n1	–	6.2 µM
> 180 µM	–	Cc1cc(N(C)c2cc(Cl)cc(Cl)c2)nc(N)n1	–	81 µM
> 180 µM	–	Cc1cc(Nc2cc(Cl)cc(-c3ccccc3Cl)c2)nc(N)n1	–	26 µM
> 180 µM	–	Nc1cc(Nc2cc(Cl)cc(Cl)c2)ccn1	–	22 µM
> 180 µM	–	CCc1ccc(Nc2cc(C)nc(N)n2)cc1	–	> 180 µM
> 180 µM	–	CC(C)c1cc(Nc2cc(Cl)cc(Cl)c2)nc(N)n1	–	12 µM
–	23%	CSc1cccc(Nc2cc(C)nc(N)n2)c1	–	149 µM
> 180 µM	–	Cc1cc(Nc2ccccc2Br)nc(N)n1	–	> 180 µM
> 180 µM	–	Nc1nc(Nc2cc(Cl)cc(Cl)c2)cc(N2CCOCC2)n1	–	> 180 µM
> 180 µM	–	Cc1cc(Nc2cc(Cl)cc(-c3ccc(Cl)c(C(F)(F)F)c3)c2)nc(N)n1	–	53 µM
> 63 µM	–	Cc1ccc(-c2cc(Cl)cc(Nc3cc(C)nc(N)n3)c2)cc1	–	4.6 µM
> 180 µM	–	Cc1cc(Nc2ccc(C(C)C)cc2)nc(N)n1	–	> 180 µM
> 180 µM	–	Cc1cc(Nc2cc(Cl)cc(Cl)c2)cc(N)n1	–	15 µM
> 180 µM	–	Nc1ccnc(Nc2cc(Cl)cc(Cl)c2)c1	–	> 180 µM
> 180 µM	–	CSc1ccccc1Nc1cc(C)nc(N)n1	–	> 180 µM
> 7 µM	–	Cc1cc(Nc2cc(Cl)cc(-c3ccc(C#N)cc3)c2)nc(N)n1	–	7.6 µM
> 180 µM	–	Cc1cc(Nc2ccc(Cl)cc2C)nc(N)n1	–	> 180 µM
–	25%	Cc1nc(N)nc(Nc2cc(Cl)cc(Cl)c2)c1C	–	4.8 µM
–	29%	Cc1cc(Nc2cc(Cl)cc(C#N)c2)nc(N)n1	–	3.9 µM
> 21 µM	–	Cc1cc(Nc2cc(Cl)cc(-c3ccc(F)cc3)c2)nc(N)n1	–	1.1 µM
–	33%	Cc1cc(Nc2cc(Cl)cc(Br)c2)nc(N)n1	–	2.2 µM

IC50 [1]	inhibition [4]	SMILES	inhibition [2]	IC50 [3]
> 180 µM	–	Cc1cc(Nc2ccc(-c3cc(Cl)cc(Cl)c3)cc2)nc(N)n1	–	> 180 µM
> 180 µM	–	Cc1cc(C)cc(Nc2cc(C)nc(N)n2)c1	–	141 µM
> 180 µM	–	Cc1cc(Nc2cc(Cl)cc(-c3ccc(Cl)c(Cl)c3)c2)nc(N)n1	–	102 µM
> 180 µM	–	CCc1cc(Br)cc(Nc2cc(C)nc(N)n2)c1	–	7.6 µM
> 63 µM	–	Cc1cc(Nc2cc(C(C)(C)C)cc(C(C)(C)C)c2)nc(N)n1	–	> 63 µM
> 180 µM	–	Cc1cc(Nc2cc(F)cc(F)c2)nc(N)n1	–	180 µM
> 180 µM	–	Cc1cc(Nc2cc(Cl)cc(-c3cncnc3)c2)nc(N)n1	–	> 180 µM
> 180 µM	–	Cc1cc(Nc2cc(Br)cc(S(F)(F)(F)(F)F)c2)nc(N)n1	–	8.7 µM
–	39%	Cc1cc(Nc2cc(S(C)(=O)=O)cc(S(C)(=O)=O)c2)nc(N)n1	–	1.5 µM
> 180 µM	–	Nc1nc(Nc2cc(Cl)cc(Cl)c2)cc(C(F)(F)F)n1	–	> 180 µM
> 180 µM	–	Cc1cc(Nc2cccc(F)c2)nc(N)n1	–	> 180 µM
> 180 µM	–	Cc1cc(Nc2cc(Cl)c(N(C)C)c(Cl)c2)nc(N)n1	–	> 180 µM
> 180 µM	–	Cc1cc(Nc2ccccc2)nc(N)n1	–	> 180 µM
> 180 µM	–	Cc1cc(Nc2cc(Cl)cc(-c3ccc4nonc4c3)c2)nc(N)n1	–	27 µM
> 180 µM	–	Cc1cc(Nc2ccc(C(F)(F)F)cc2)nc(N)n1	–	> 180 µM
–	29%	Cc1cc(NCCc2cc(Cl)cc(Cl)c2)nc(N)n1	–	28 µM
> 180 µM	–	Cc1cc(Nc2cc(Cl)cc(-c3cc4ccccc4s3)c2)nc(N)n1	–	41 µM
> 180 µM	–	Cc1cc(Nc2cc(Br)cc(OCC(C)C)c2)nc(N)n1	–	11 µM
> 180 µM	–	Cc1cc(Nc2cc(Cl)cc(-c3cccc(Cl)c3)c2)nc(N)n1	–	81 µM
> 180 µM	–	Cc1cc(Nc2cc(Cl)cc(-c3cnn(C)c3)c2)nc(N)n1	–	164 µM
> 180 µM	–	Cc1cc(Nc2cc(Cl)cc(-c3ccc4ccccc4c3)c2)nc(N)n1	–	57 µM
> 180 µM	–	Cc1cc(Nc2cc(Cl)cc(-c3ccc(-c4ccccc4)cc3)c2)nc(N)n1	–	167 µM
> 180 µM	–	Cc1cc(Nc2cc(Cl)cc(-c3cc(C(F)(F)F)cc(C(F)(F)F)c3)c2)nc(N)n1	–	28 µM
> 180 µM	–	Cc1cc(NCc2cc(Cl)cc(Cl)c2)nc(N)n1	–	139 µM
> 180 µM	–	Cc1cc(Nc2cc(C(F)(F)F)cc(C(F)(F)F)c2)nc(N)n1	–	11 µM

SMILES	IC50 [1]	inhibition [4]	inhibition [2]	IC50 [3]
Cc1cc(Nc2cccc(Cl)c2)nc(N)n1	> 180 µM	–	35%	–
Cc1cc(Nc2cc(Cl)c(Oc3ccccc3)c(Cl)c2)nc(N)n1	> 180 µM	–	38%	–
COC(=O)c1cc(Nc2cc(C)nc(N)n2)cc(C(=O)OC)c1	> 180 µM	–	40%	–
Cc1nc(N)cc(Nc2cc(Cl)cc(Br)c2)n1	> 180 µM	–	24%	–
Cc1cc(Nc2cc(Cl)cc(-c3ccc(N(C)C)cc3)c2)nc(N)n1	> 180 µM	–	34%	–
Nc1cnccc1Nc1cc(Cl)cc(Cl)c1	> 180 µM	–	21%	–
Cc1cc(N)cc(Nc2cc(Cl)cc(Cl)c2)n1	> 180 µM	–	24%	–
Cc1cc(Nc2cc(Cl)cc(-c3cc4ccccc4c4ccccc34)c2)nc(N)n1	> 180 µM	–	–	> 180 µM
Cc1cc(Nc2cccc(Br)c2)nc(N)n1	> 180 µM	–	41%	–
Cc1cc(Nc2cc(Cl)c(O)c(Cl)c2)nc(N)n1	> 180 µM	–	33%	–
Cc1cc(Nc2cccc(S(F)(F)(F)(F)F)c2)nc(N)n1	> 180 µM	–	23%	–
